Test results taken from ChEMBL document CHEMBL1811853, “Design and evaluation of 3-aminopyrazolopyridinone kinase inhibitors inspired by the natural product indirubin” (Bioorg Med Chem, 2011).

Assays:
[1] = biological target: Proto-oncogene tyrosine-protein kinase Src (Homo sapiens, UniProt P12931); assay: Inhibition of SRC at 30 uM by microfluidic mobility shift assay
How it was run: (§1)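 Single-concentration screen, singlicate, 30 uM final (diluted from 1 mM DMSO solutions), fluorescently tagged peptide substrate appropriate to each kinase, ATP at apparent Km for each protein. Phosphorylated and unphosphorylated peptides separated electrophoretically; conversion is the phosphorylated peak area over the sum of both peaks. No-inhibitor and no-ATP controls; H89 reference on each plate.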

[2] = biological target: T1, MAP kinase-activated protein kinase 5 (Homo sapiens) (UniProt Q8IW41); assay: Inhibition of PRAK1 at 30 uM by microfluidic mobility shift assay; how it was run: as §1
T1 sequence (whole entry): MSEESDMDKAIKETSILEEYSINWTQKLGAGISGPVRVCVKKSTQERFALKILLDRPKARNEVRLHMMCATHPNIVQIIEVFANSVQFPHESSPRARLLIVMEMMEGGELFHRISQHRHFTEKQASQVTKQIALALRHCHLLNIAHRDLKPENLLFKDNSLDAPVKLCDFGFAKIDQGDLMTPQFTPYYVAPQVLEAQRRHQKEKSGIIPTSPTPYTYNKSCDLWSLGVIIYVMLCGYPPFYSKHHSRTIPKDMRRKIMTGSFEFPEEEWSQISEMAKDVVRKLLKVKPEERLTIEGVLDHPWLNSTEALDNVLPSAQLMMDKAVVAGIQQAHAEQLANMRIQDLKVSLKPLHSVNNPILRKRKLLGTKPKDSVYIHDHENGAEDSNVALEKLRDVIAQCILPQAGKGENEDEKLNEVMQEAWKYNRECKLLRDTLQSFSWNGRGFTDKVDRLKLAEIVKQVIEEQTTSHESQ

[3] = biological target: RAC-alpha serine/threonine-protein kinase (Homo sapiens) (UniProt P31749); assay: Inhibition of AKT1 at 30 uM by microfluidic mobility shift assay; how it was run: as §1
Chain of RAC-alpha serine/threonine-protein kinase (Homo sapiens) (P31749 whole entry): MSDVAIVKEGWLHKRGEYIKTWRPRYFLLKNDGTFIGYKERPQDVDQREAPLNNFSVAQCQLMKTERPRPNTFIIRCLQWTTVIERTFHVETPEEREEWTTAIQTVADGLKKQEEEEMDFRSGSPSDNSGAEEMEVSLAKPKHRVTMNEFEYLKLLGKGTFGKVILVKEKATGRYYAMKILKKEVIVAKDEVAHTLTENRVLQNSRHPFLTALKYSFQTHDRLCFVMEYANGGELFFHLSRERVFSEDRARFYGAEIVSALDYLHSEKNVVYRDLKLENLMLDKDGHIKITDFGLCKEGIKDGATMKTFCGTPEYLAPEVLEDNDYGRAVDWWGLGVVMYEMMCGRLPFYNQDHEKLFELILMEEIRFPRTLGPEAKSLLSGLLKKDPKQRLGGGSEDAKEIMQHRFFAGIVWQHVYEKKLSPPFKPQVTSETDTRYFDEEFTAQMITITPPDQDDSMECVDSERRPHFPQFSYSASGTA

[4] = biological target: Serine/threonine-protein kinase Chk2 (Homo sapiens, UniProt O96017); assay: Inhibition of CHK2 at 30 uM by microfluidic mobility shift assay; how it was run: as §1
Chain of Serine/threonine-protein kinase Chk2 (O96017 whole entry): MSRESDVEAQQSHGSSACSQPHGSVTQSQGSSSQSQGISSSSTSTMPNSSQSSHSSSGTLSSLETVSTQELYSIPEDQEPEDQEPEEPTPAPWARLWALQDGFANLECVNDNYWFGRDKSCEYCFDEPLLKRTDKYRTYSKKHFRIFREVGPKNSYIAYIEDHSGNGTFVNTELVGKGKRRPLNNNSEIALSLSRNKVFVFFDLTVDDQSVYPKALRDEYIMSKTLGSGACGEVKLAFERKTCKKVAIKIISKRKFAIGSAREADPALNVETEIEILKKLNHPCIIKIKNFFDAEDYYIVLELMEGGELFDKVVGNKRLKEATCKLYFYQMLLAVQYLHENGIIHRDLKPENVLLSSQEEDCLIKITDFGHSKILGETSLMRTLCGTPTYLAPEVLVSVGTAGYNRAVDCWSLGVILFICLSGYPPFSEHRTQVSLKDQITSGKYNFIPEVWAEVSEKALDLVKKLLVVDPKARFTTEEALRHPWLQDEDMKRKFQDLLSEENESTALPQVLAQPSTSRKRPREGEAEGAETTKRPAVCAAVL

[5] = biological target: MAP kinase-activated protein kinase 2 (Homo sapiens, UniProt P49137); assay: Inhibition of MAPKAPK2 at 30 uM by microfluidic mobility shift assay; how it was run: as §1
Chain of MAP kinase-activated protein kinase 2 (P49137 whole entry, looked up): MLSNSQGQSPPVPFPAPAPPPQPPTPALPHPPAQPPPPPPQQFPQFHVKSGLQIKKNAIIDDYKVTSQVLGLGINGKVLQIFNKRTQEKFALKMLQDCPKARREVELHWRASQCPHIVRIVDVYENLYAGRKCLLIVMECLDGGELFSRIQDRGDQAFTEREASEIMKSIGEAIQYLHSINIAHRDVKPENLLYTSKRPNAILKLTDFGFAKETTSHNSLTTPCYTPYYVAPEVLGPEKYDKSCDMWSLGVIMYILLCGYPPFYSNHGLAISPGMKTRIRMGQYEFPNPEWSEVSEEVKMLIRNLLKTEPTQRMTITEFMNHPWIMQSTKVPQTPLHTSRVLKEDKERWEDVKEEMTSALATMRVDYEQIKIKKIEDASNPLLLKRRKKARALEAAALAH

[6] = biological target: T2, Serine/threonine-protein kinase D2 (Homo sapiens) (UniProt Q9BZL6); assay: Inhibition of PKD2 at 30 uM by microfluidic mobility shift assay; how it was run: as §1
T2 sequence (whole entry): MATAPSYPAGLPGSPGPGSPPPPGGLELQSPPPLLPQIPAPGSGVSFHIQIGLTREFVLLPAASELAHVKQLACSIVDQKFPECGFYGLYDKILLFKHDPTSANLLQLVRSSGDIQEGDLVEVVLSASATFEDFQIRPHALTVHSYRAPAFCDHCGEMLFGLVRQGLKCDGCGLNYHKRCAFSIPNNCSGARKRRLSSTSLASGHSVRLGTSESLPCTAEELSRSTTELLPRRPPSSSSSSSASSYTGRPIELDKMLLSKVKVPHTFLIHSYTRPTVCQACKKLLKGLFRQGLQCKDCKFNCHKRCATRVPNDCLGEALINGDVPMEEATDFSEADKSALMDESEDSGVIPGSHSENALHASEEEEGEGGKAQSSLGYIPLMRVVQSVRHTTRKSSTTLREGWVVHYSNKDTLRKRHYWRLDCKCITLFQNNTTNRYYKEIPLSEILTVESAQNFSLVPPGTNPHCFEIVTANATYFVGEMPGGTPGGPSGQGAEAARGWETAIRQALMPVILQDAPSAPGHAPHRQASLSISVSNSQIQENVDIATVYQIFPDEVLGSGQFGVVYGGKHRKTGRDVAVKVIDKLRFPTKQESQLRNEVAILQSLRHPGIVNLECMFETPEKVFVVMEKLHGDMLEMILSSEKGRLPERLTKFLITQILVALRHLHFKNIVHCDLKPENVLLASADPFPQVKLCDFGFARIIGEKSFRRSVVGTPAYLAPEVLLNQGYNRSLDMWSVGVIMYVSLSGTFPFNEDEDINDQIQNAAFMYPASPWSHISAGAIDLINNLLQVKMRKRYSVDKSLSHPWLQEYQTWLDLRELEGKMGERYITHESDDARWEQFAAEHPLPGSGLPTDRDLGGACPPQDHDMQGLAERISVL

[7] = biological target: Tyrosine-protein kinase Lck (Homo sapiens, UniProt P06239); assay: Inhibition of LCK at 30 uM by microfluidic mobility shift assay; how it was run: as §1
Chain of Tyrosine-protein kinase Lck (P06239 2-509 limits assumed): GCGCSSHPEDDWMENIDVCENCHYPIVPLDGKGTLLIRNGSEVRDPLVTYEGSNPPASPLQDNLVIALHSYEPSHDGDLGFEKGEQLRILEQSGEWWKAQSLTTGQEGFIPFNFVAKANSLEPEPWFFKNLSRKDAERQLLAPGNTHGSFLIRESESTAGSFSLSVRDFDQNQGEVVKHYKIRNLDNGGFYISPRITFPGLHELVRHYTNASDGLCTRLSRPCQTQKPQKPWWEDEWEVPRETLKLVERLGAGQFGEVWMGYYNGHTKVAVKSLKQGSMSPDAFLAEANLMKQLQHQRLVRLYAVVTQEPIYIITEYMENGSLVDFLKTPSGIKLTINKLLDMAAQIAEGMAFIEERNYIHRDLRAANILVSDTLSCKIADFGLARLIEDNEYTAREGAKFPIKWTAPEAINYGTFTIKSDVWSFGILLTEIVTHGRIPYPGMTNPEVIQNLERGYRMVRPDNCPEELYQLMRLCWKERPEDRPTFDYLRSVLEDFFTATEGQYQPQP

[8] = biological target: RAC-beta serine/threonine-protein kinase (Homo sapiens) (UniProt P31751); assay: Inhibition of AKT2 at 30 uM by microfluidic mobility shift assay; how it was run: as §1
Chain of RAC-beta serine/threonine-protein kinase (Homo sapiens) (P31751 whole entry): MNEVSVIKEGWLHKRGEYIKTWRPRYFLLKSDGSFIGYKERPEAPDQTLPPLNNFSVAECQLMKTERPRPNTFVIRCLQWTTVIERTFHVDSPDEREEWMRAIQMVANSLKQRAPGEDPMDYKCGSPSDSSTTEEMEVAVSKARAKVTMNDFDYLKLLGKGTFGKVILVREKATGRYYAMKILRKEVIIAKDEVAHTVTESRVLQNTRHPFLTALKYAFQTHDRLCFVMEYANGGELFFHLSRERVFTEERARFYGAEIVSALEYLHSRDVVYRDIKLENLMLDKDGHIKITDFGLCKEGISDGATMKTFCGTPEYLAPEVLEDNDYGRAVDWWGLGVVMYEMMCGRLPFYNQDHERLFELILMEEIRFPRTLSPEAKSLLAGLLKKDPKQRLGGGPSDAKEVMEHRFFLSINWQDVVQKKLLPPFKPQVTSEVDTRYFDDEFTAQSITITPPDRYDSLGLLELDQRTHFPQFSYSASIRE

[9] = biological target: Ribosomal protein S6 kinase alpha-5 (Homo sapiens) (UniProt O75582); assay: Inhibition of MSK1 at 30 uM by microfluidic mobility shift assay; how it was run: as §1
Chain of Ribosomal protein S6 kinase alpha-5 (Homo sapiens) (O75582 whole entry, looked up): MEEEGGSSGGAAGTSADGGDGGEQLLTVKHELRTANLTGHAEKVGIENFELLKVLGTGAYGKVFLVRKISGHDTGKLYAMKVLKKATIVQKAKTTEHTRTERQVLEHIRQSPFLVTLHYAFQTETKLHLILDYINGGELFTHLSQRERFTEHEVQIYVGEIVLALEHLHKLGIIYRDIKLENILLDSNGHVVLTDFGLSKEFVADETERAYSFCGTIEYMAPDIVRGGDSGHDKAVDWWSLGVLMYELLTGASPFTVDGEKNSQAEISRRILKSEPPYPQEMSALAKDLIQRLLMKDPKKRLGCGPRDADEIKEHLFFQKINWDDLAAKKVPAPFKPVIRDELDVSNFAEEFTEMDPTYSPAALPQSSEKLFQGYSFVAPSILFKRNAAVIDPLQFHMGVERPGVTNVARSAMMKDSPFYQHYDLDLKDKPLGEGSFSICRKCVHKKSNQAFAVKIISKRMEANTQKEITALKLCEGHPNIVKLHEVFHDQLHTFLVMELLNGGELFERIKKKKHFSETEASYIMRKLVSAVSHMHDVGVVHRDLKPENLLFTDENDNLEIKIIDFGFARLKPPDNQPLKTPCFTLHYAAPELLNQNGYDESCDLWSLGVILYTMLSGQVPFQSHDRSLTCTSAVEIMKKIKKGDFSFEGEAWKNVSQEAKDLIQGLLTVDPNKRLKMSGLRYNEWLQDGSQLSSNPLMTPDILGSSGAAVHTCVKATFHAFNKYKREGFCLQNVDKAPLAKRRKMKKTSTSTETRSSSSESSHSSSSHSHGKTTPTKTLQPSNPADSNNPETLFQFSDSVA

[10] = biological target: Ribosomal protein S6 kinase alpha-1 (Homo sapiens) (UniProt Q15418); assay: Inhibition of RSK1 at 30 uM by microfluidic mobility shift assay; how it was run: as §1
[11] = biological target: Mitogen-activated protein kinase 14 (Homo sapiens, UniProt Q16539); assay: Inhibition of p38alpha at 30 uM by microfluidic mobility shift assay; how it was run: as §1
Chain of Mitogen-activated protein kinase 14 (Q16539 whole entry): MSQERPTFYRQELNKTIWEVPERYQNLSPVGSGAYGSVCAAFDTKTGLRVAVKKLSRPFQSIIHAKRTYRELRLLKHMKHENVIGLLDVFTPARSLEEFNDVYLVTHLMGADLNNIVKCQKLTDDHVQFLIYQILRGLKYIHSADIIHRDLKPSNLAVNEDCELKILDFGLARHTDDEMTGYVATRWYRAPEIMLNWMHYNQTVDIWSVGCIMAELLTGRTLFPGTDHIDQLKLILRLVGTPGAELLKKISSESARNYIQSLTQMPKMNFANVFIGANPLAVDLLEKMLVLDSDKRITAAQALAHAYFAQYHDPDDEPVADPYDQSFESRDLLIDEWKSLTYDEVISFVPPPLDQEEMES

[12] = biological target: Mitogen-activated protein kinase 1 (Homo sapiens) (UniProt P28482); assay: Inhibition of ERK2 at 30 uM by microfluidic mobility shift assay; how it was run: as §1
Chain of Mitogen-activated protein kinase 1 (Homo sapiens) (P28482 whole entry): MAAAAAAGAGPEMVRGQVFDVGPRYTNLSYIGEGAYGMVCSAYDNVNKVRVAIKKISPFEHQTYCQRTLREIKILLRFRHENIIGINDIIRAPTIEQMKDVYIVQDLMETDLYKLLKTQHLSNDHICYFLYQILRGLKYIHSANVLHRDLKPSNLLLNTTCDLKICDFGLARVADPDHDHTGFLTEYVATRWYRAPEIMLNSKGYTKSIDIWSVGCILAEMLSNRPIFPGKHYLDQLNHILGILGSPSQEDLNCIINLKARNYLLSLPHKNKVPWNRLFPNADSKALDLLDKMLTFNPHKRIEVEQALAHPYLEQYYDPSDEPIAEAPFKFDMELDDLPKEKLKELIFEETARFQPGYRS

[13] = biological target: T3, Aurora kinase A (Homo sapiens) (UniProt O14965); assay: Inhibition of AurA at 30 uM by microfluidic mobility shift assay; how it was run: as §1
T3 sequence (whole entry): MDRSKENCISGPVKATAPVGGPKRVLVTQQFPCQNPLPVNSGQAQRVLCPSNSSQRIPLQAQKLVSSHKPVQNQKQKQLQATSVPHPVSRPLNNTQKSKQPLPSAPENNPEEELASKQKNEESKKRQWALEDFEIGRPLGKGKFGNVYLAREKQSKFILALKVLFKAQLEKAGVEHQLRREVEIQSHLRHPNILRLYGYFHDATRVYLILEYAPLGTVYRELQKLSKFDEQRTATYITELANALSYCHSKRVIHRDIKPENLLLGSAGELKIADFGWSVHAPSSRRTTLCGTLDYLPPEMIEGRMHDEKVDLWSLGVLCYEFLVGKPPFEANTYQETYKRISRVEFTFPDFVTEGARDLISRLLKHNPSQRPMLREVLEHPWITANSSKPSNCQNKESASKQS

[14] = biological target: Tyrosine-protein kinase Fyn (Homo sapiens, UniProt P06241); assay: Inhibition of FYN at 30 uM by microfluidic mobility shift assay; how it was run: as §1
[15] = biological target: Insulin receptor (Homo sapiens) (UniProt P06213); assay: Inhibition of INSR at 30 uM by microfluidic mobility shift assay; how it was run: as §1
[16] = biological target: Glycogen synthase kinase-3 beta (Homo sapiens) (UniProt P49841); assay: Inhibition of GSK3B at 30 uM by microfluidic mobility shift assay; how it was run: as §1
[17] = Inhibition of PKA at 30 uM by microfluidic mobility shift assay; how it was run: as §1
[18] = biological target: Tyrosine-protein kinase ABL1 (Homo sapiens, UniProt P00519); assay: Inhibition of ABL at 30 uM by microfluidic mobility shift assay; how it was run: as §1
[19] = biological target: Tyrosine-protein kinase Lyn (Homo sapiens, UniProt P07948); assay: Inhibition of LYN at 30 uM by microfluidic mobility shift assay; how it was run: as §1
[20] = biological target: Mitogen-activated protein kinase 3 (Homo sapiens) (UniProt P27361); assay: Inhibition of ERK1 at 30 uM by microfluidic mobility shift assay; how it was run: as §1
Chain of Mitogen-activated protein kinase 3 (Homo sapiens) (P27361 whole entry): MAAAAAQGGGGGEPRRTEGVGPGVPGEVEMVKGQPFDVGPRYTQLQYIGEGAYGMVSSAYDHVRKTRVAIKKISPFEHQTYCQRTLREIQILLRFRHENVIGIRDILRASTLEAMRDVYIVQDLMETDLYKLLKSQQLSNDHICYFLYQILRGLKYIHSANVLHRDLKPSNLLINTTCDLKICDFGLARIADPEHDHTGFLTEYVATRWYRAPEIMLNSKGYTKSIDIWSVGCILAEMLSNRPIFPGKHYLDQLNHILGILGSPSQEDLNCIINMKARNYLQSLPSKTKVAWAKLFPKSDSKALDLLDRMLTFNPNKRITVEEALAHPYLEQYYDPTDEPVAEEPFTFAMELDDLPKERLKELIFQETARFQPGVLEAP

[21] = biological target: T4, Serine/threonine-protein kinase Chk1 (Homo sapiens) (UniProt O14757); assay: Inhibition of CHK1 at 30 uM by microfluidic mobility shift assay; how it was run: as §1
T4 sequence (whole entry): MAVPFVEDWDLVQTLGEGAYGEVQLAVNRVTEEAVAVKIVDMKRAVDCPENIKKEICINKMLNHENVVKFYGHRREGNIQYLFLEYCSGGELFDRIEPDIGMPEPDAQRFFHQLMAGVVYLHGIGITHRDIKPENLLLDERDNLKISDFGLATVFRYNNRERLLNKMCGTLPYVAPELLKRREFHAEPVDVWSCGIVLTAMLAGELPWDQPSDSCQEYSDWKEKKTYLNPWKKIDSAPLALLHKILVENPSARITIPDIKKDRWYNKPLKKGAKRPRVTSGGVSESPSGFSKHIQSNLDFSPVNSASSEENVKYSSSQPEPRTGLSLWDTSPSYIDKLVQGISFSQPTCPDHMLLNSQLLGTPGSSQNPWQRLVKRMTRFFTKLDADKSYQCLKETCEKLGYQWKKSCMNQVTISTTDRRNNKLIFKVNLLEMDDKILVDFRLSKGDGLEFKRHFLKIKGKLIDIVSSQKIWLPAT

Chain of Proto-oncogene tyrosine-protein kinase Src (P12931 2-536 limits assumed): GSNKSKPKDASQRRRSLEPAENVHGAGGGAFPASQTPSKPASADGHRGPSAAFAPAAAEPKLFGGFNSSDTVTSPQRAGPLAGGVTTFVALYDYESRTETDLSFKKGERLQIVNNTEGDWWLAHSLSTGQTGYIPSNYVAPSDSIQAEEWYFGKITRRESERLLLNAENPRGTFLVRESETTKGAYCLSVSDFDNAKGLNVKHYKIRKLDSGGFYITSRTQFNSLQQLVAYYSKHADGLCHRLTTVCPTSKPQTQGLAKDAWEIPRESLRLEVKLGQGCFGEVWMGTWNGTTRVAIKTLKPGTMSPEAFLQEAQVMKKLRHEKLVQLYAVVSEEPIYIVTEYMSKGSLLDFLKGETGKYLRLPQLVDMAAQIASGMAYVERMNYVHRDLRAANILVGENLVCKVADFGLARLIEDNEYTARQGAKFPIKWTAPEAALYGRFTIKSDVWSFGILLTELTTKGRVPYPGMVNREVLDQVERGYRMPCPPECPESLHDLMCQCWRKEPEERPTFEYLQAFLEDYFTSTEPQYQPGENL

Question: Which inhibition [1] does the source give for Cc1cc2c(c(N)nn2C)c(N2CCCCC2)n1 here?
Answer: 4%

Question: What about the inhibition [2] of the same molecule?
Answer: 17%

Question: What about the inhibition [3] of the same molecule?
Answer: 6%

Question: And the inhibition [4]?
Answer: 4%

Question: What about the inhibition [5] of the same molecule?
Answer: 7%

Question: What about the inhibition [6] of the same molecule?
Answer: 16%

Question: What about the inhibition [7] of the same molecule?
Answer: 6%

Question: What about the inhibition [8] of the same molecule?
Answer: 0%

Question: What about the inhibition [9] of the same molecule?
Answer: 7%

Question: And the inhibition [10]?
Answer: 23%

Question: What about the inhibition [11] of the same molecule?
Answer: 4%

Question: What about the inhibition [12] of the same molecule?
Answer: 1%

Question: And the inhibition [13]?
Answer: 41%

Question: And the inhibition [14]?
Answer: 8%

Question: And the inhibition [15]?
Answer: -2%

Question: And the inhibition [16]?
Answer: 8%

Question: And the inhibition [17]?
Answer: 6%

Question: What about the inhibition [18] of the same molecule?
Answer: 19%

Question: What about the inhibition [19] of the same molecule?
Answer: 11%

Question: And the inhibition [20]?
Answer: 13%

Question: Which results are given for Cc1cc2[nH]nc(N)c2c(N2CCOCC2)n1?
Answer: inhibition [1]: 45%; inhibition [2]: 5%; inhibition [3]: 17%; inhibition [4]: 23%; inhibition [5]: 1%; inhibition [7]: 44%; inhibition [8]: 7%; inhibition [9]: 74%; inhibition [21]: 13%; inhibition [10]: 30%; inhibition [11]: -3%; inhibition [12]: 7%; inhibition [13]: 72%; inhibition [14]: 43%; inhibition [15]: 0%; inhibition [16]: 73%; inhibition [17]: 71%; inhibition [18]: 24%; inhibition [19]: 51%; inhibition [20]: 15%

Question: Which results are given for Cc1cc2[nH]nc(N)c2cn1?
Answer: inhibition [1]: 6%; inhibition [2]: 13%; inhibition [3]: -1%; inhibition [4]: 7%; inhibition [5]: 7%; inhibition [6]: 25%; inhibition [7]: 6%; inhibition [8]: -3%; inhibition [9]: 13%; inhibition [10]: 11%; inhibition [11]: 2%; inhibition [12]: 4%; inhibition [13]: 31%; inhibition [14]: 3%; inhibition [15]: 5%; inhibition [16]: 9%; inhibition [17]: 19%; inhibition [18]: 11%; inhibition [19]: 8%; inhibition [20]: 8%

Question: Which results are given for Nc1c2cnc(-c3ccccc3)cc2nn1-c1ccccc1?
Answer: inhibition [1]: 9%; inhibition [2]: 2%; inhibition [3]: -1%; inhibition [4]: 7%; inhibition [5]: 1%; inhibition [7]: 13%; inhibition [8]: 3%; inhibition [9]: -2%; inhibition [21]: 6%; inhibition [10]: -3%; inhibition [11]: 55%; inhibition [12]: 1%; inhibition [13]: 3%; inhibition [14]: 13%; inhibition [15]: 3%; inhibition [16]: 4%; inhibition [17]: 4%; inhibition [18]: 19%; inhibition [19]: 29%; inhibition [20]: 5%
